In ChEMBL document CHEMBL2429774, “Synthesis and biological evaluation of novel 1,6-diaryl pyridin-2(1H)-one analogs” (Eur J Med Chem, 2013) one finds IC50, inhibition in vivo and Activity data, which are given here for 24 compounds.

pIC50: −log10 of the molar value. Active and inactive are the calls of the source. The calls are words filed in the database; no cut-off is given here. Some results are limits rather than exact numbers.

Assay [1] has as its system HepG2. Nature of the assay: Cytotoxicity against human HepG2 cells after 72 hrs by spectrophotometry. To be noted: HepG2, 72 h. The assay is classed as functional, cell-based. The method, boiled down:
(§1)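 Cells grown as monolayers in DMEM with 10% FBS, penicillin and streptomycin at 37 °C, 5% CO₂. Seeded at 5 × 10³ cells/well and exposed for 72 h. Medium changed, then another day of incubation. XTT (1 mg/mL) plus PMS added in serum-free medium for 4 h at 37 °C, read at 492 nm. Percent of control growth = treated/control absorbance × 100 (n = 3). GI50 taken from the linear portion of the curve.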

The test system of assay [2] is SK-OV-3. Nature of the assay: Cytotoxicity against human SKOV3 cells after 72 hrs by spectrophotometry. It is filed as functional, cell-based. As to conditions: SK-OV-3, 72 h. The method, boiled down:
as §1

Assay [3] has as its system H22. Nature of the assay: Antitumor activity against mouse H22 cells transfected in nude mouse assessed as tumor growth inhibition at 50 mg/kg, qd after 7 days relative to control. As to conditions: H22, 168 h, read-out: TGI. It is filed as functional. The gist of the method:
(§2)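 Female SPF/ICR athymic nude mice, 4–5 weeks old (24 ± 2 g), received H22 cells (1 × 10⁶ per animal) s.c. into the armpit. Dosing started once tumors were detectable by fluorescent macro-imaging and was given once daily for 7 days. Animals were then killed and solid tumors excised and weighed. Inhibition = (mean vehicle tumor weight − mean treated)/mean vehicle × 100%. n = 6 per group at start.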

Assay [4] relates to H22. Description: Antitumor activity against mouse H22 cells transfected in nude mouse assessed as tumor growth inhibition at 200 mg/kg, qd after 7 days relative to control. To be noted: H22, 168 h, read-out: TGI. It is filed as functional. The gist of the method: as §2
Assay [5] has as its system HepG2. Description: Cell cycle arrest in human HepG2 cells assessed as accumulation at G2/M phase at 62.5 nM after 24 hrs by flow cytometry. It is filed as functional, cell-based. The gist of the method:
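After treatment, cells were harvested, washed in PBS and resuspended in 1 mL 0.1% sodium citrate containing 0.05 mg propidium iodide and 50 µg RNase for 30 min at room temperature in the dark. DNA content was measured by flow cytometry, with at least three experiments run.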
(In flow cytometry, cells or beads pass a laser one at a time.)

Assay [6] relates to H22. Nature of the assay: Antitumor activity against mouse H22 cells transfected in nude mouse assessed as tumor growth inhibition at 10 mg/kg, qd after 7 days relative to control. The assay is classed as functional. As to conditions: H22, 168 h, read-out: TGI. The gist of the method:
as §2

As a reminder, the pIC50 is the negative decadic logarithm of the IC50, by convention in mol/L.

Take `COc1cc(-n2c(-c3ccncc3)cccc2=O)cc(OC)c1OC`: the pIC50 in assay [1] and in assay [2] was 5.75 in each case.

As to `COc1cc(-n2c(-c3ccc(OC(F)(F)F)cc3)cccc2=O)cc(OC)c1OC`, the values for the pIC50 in assay [1] and in assay [2] were 5.71 and 6.34, respectively.

As for `COc1cc(-c2cccc(=O)n2-c2ccc(F)cc2)cc(OC)c1OC`, the pIC50 in assay [1] is under 4.00; in assay [2], 5.01.

As to `COc1cc(-c2cccc(=O)n2-c2ccc([N+](=O)[O-])cc2)cc(OC)c1OC`, the figures for the pIC50 in assay [1] and in assay [2] were 6.03 and 6.51, respectively.

For `COc1ccc(-n2c(-c3cc(OC)c(OC)c(OC)c3)cccc2=O)cc1OC`, the pIC50 is 5.31 in assay [1] and 4.84 in assay [2].

With `COc1ccc(-c2cccc(=O)n2-c2cc(OC)c(OC)c(OC)c2)cc1O`, the inhibition in vivo at 50 mg/kg in assay [3] amounted to 27%. In addition, in assay [4], the inhibition in vivo at 200 mg/kg is 40%. Besides, the pIC50 in assay [1] and in assay [2] was over 8.00 throughout. In assay [5], the result was inactive.

With `CC(=O)O[C@H]1C(=O)[C@@]2(C)[C@H]([C@H](OC(=O)c3ccccc3)[C@]3(O)C[C@H](OC(=O)[C@H](O)[C@@H](NC(=O)c4ccccc4)c4ccccc4)C(C)=C1C3(C)C)[C@]1(OC(C)=O)CO[C@@H]1C[C@@H]2O` [PACLITAXEL], in assay [6], the inhibition in vivo at 10 mg/kg was 47%. The pIC50 in assay [1] was 8.22; in assay [2], 7.92.

As for `COc1cc(-n2c(-c3ccc([N+](=O)[O-])cc3)cccc2=O)cc(OC)c1OC`, in assay [3], the inhibition in vivo at 50 mg/kg is 31%. For the same compound, in assay [4], the inhibition in vivo at 200 mg/kg is 61%. The negative logarithm of the IC50 (pIC50) is over 8.00 in assay [1] and 6.70 in assay [2]. In assay [5], the outcome was inactive.

Turning to `COc1cc(-c2cccc(=O)n2-c2ccc3c(c2)OCO3)cc(OC)c1OC`, the pIC50 in assay [1] was 5.27; in assay [2] it was 4.85.

As to `COc1cc(-n2c(-c3cccc4cc[nH]c34)cccc2=O)cc(OC)c1OC`, the results for the pIC50 in assay [1] and in assay [2] were 5.62 and 6.86, respectively.

Regarding `COc1cc(-c2cccc(=O)n2-c2ccncc2)cc(OC)c1OC`, the values for the pIC50 in assay [1] and in assay [2] were 5.60 and 5.52, respectively.

`COc1ccc(-n2c(-c3cc(OC)c(OC)c(OC)c3)cccc2=O)cc1OCc1ccccc1`: the pIC50 was 5.52 in assay [1] and 4.59 in assay [2].

For the compound `COc1cc(-c2cccc(=O)n2-c2cccc(F)c2)cc(OC)c1OC`, the pIC50 is 7.14 in assay [1] and 6.47 in assay [2].

Turning to `COc1cc(-c2cccc(=O)n2-c2cc(OC)c(OC)c(OC)c2)cc(OC)c1OC`, the pIC50 was 5.26 in assay [1] and 6.07 in assay [2].

For the compound `COc1cc(-n2c(-c3cccc(O)c3)cccc2=O)cc(OC)c1OC`, the results for the pIC50 in assay [1] and in assay [2] were 7.47 and 5.84, respectively.

Regarding `COc1ccc(-c2cccc(=O)n2-c2cc(OC)c(OC)c(OC)c2)cc1C`, the pIC50 is 6.89 in assay [1] and 6.23 in assay [2].

Turning to `COc1cc(-c2cccc(=O)n2-c2ccc(C(F)(F)F)cc2)cc(OC)c1OC`, the pIC50 is 4.99 in assay [1] and 5.72 in assay [2].

Turning to `COc1cc(-n2c(-c3cccc(F)c3)cccc2=O)cc(OC)c1OC`, the pIC50 in assay [1] is 6.80; in assay [2], 6.33.

For `COc1ccc(-c2cccc(=O)n2-c2cc(OC)c(OC)c(OC)c2)cc1OC`, the pIC50 was 6.29 in assay [1] and 6.26 in assay [2].

For `COc1ccc(-c2cccc(=O)n2-c2cc(OC)c(OC)c(OC)c2)cc1OCc1ccccc1`, the pIC50 in assay [1] was 6.57; in assay [2] it was 5.64.

Take `COc1ccc(-n2c(-c3cc(OC)c(OC)c(OC)c3)cccc2=O)cc1O`: the pIC50 in assay [1] and in assay [2] was 5.91 in each case.

For `COc1ccc(-c2cccc(=O)n2-c2cc(OC)c(OC)c(OC)c2)cc1`, the inhibition in vivo at 50 mg/kg in assay [3] worked out at 41%. In assay [4], the inhibition in vivo at 200 mg/kg was 54%. The pIC50 in assay [1] and in assay [2] was over 8.00 in each case. Also, the outcome in assay [5] was inactive.

In the case of `COc1cc(-n2c(-c3ccc4c(c3)OCO4)cccc2=O)cc(OC)c1OC`, the inhibition in vivo at 50 mg/kg in assay [3] worked out at 17%. Also, in assay [4], the inhibition in vivo at 200 mg/kg turned out to be 27%. Besides, the pIC50 in assay [1] is over 8.00; in assay [2], 7.19. For the same compound, the outcome in assay [5] was inactive.

On to `COc1ccc(-n2c(-c3cc(OC)c(OC)c(OC)c3)cccc2=O)cc1`, for which the negative-log IC50 (pIC50) in assay [1] was 5.24; in assay [2], 5.81.
